MT1-MMP act inh = blockers of MT1-MMP proenzyme processing, primary screen, HT1080 RFP-PRO-GFP cells, GFP/RFP fluorescence | GFP/RFP ratio fluorescence, overnight; percent of plate control window, DMSO zero | hit rate 0.061% among 360,000 | AID 651647, 2012 | Matrix metalloproteinase-14 (Homo sapiens), P50281 | GFP/RFP ratio change, % at 20 µM;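 active means GFP/RFP ratio change of at least 30% with cell ATP level not reduced by more than half and red fluorescence within 50% of control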
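Compound: 20 µM single dose, 1% DMSO / System: HT1080 RFP-PRO-GFP cells / Controls: DMSO and RFP-L50D-GFP cell wells / Read-out basis: GFP/RFP fluorescence ratio / Schedule: overnight compound exposure at 37 °C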
FGF22 binding = binders of human FGF22 protein, primary screen, FGF22 synaptogenesis inhibitor project, biophysical, thermal shift, single point. Fibroblast growth factor 22 (Homo sapiens), Q9HCT0. recombinant FGF22 thermal shift, SYPRO orange fluorescence; percent of sucrose octasulfate shift, DMSO zero. activity (Tm shift, normalised), % at 9.99 µM. hit rate 1.5% among 340,000;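 active means mean Tm shift, scaled 0 neutral to 100 positive control, at about 1.3% or above, every replicate too, limit read from the data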
DAGLB inhibitor = DAGLB lipase inhibitors, primary screen, biochemical, fluorescence, HTS. Diacylglycerol lipase-beta (Homo sapiens), Q8NCG7. HEK293T DAGLB membrane lysate, EnzChek fluorogenic substrate. inhibition, % at 5.17 µM. hit rate 0.059% among 340,000. AID 504411, 2011; in the data active means inhibition above about 34%;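 further: 0% = enzyme with vehicle and 100% = wells lacking enzyme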
Target sequence (Q8NCG7 whole entry, looked up): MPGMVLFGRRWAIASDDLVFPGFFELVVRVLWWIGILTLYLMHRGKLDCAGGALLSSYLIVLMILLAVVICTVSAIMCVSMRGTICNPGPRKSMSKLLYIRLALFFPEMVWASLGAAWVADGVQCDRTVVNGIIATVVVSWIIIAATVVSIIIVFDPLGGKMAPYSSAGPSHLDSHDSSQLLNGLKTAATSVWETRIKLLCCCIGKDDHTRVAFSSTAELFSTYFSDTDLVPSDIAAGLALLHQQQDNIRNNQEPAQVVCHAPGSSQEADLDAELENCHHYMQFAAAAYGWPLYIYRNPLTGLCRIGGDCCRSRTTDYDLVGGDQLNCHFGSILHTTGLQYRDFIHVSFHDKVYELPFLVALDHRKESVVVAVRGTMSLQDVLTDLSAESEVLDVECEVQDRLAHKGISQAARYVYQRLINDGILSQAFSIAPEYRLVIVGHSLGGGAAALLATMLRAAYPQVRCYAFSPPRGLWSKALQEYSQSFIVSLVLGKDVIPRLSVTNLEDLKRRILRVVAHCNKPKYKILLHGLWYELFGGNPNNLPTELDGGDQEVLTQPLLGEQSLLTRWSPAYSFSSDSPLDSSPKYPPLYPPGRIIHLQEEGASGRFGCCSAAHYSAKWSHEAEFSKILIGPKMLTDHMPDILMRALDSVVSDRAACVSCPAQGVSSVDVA
VLA-4 inh = inhibition in human VLA-4 binding assay, primary screen, VLA-4 allosteric modulator project, MLPCN library, flow cytometry, VLA-4 expressing cells | Integrin alpha-4 (Homo sapiens), P13612 | ligand binding flow cytometry | inhibition, % (about 7 µM as worked out from the volumes in the protocol) | hit rate 0.2% among 330,000 | AID 2557, 2010; in the data active means inhibition above about 50%
ABCB6 inh MLPCN = ABCB6 transporter inhibitors, primary screen, K562-ABCB6 cells, flow cytometry, MLPCN library; fluorescence ratio to DMSO, % at 10 µM; ATP-binding cassette sub-family B member 6 (Homo sapiens), Q9NP58; AID 602162, 2011; hit rate 0.19% among 360,000; K562-ABCB6 porphyrin accumulation, 1 h; hits give low values;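 active means fluorescence ratio to DMSO below 75%, the collection mean minus 3 SD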;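 further: signal is porphyrin accumulated inside mitochondria; 100% equals median channel fluorescence of DMSO control wells; lower ratio means ABCB6 inhibition with less porphyrin fluorescence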
Granule exo inh = LAMP-1 surface exposure blockers, TALL-104 cells – cell-based, flow cytometry, MLPCN library, primary screen | TALL-104 LAMP-1 surface exposure; cells stimulated with thapsigargin and PMA | hit rate 0.66% among 360,000 | inhibition, % at 10 µM;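 active means inhibition above about 55%, limit read from the data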
Granule exo CP1 = inhibitors of lytic granule exocytosis, confirmation, TALL-104 cells, flow cytometry, Cherry Pick01. AID 651954, 2012. hit rate 11% among 1,500. LAMP-1 externalization; stimulated with PMA plus thapsigargin. inhibition, % at 10 µM. shares compounds with Granule exo inh; in the data active means inhibition above about 60%;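 further: 0% = stimulated vehicle wells and 100% = unstimulated wells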
An asterisk follows results filed as active; / = no result given. Hits are enriched below; roughly 2% of the tested compounds scored in any of these assays.

SMILES	MT1-MMP act inh	FGF22 binding	DAGLB inhibitor	VLA-4 inh	ABCB6 inh MLPCN	Granule exo inh	Granule exo CP1
C/C=C/c1ccc2c(c1)O[C@H](CN(C)C(=O)CN(C)C)[C@@H](C)CN([C@@H](C)CO)S2(=O)=O	/	0	/	/	/	/	/
Cc1ccc2c(c1)C1C=CCC1C(C(=O)O)N2 (stereo not given)	/	/	/	-26	/	/	/
C[C@@H]1CCCCO[C@@H](CN(C)Cc2ccc(C(F)(F)F)cc2)[C@H](C)CN([C@@H](C)CO)C(=O)c2cc(NC(=O)c3ccccc3)ccc2O1	/	0	/	/	/	/	/
CCOc1ccc(S(=O)(=O)n2cc(-c3ccc(F)cc3)c(N)n2)cc1	-7	/	-4	0	89	74*	2
COc1ccc(S(=O)(=O)N(C)C[C@@H]2OCCCC[C@H](C)Oc3ccc(NC(=O)Nc4ccc5c(c4)OCO5)cc3C(=O)N([C@H](C)CO)C[C@@H]2C)cc1	/	0	/	/	/	/	/
COc1ccc(Cc2nnc(NC(=O)Nc3ccc(C)cc3)s2)cc1OC	/	0	-4	-3	99	65*	-14
C=C1CC2(OC1=O)c1ccccc1CCc1ccccc12	-10	0	6	/	97	90*	-10
Cc1ccc(S(=O)(=O)N(C)C[C@@H]2Oc3c(NC(=O)Nc4ccc5c(c4)OCO5)cccc3C(=O)N([C@@H](C)CO)C[C@@H]2C)cc1	/	1	/	/	/	/	/
NC(=O)c1ccc(NC(=O)c2ccc3c(c2)CCN3S(=O)(=O)c2ccccc2)cc1	4	0	-5	13	99	72*	-1
C[C@@H]1CN([C@@H](C)CO)C(=O)c2cc(NC(=O)Nc3ccc(F)cc3)ccc2O[C@@H](C)CCCCO[C@@H]1CN(C)S(=O)(=O)c1ccc(Cl)cc1	/	0	/	/	/	/	/
Nc1c(C(=O)c2ccccc2)sc2nsc(SCCN3CCCC3)c12	-147	/	-8	-134	165	64*	-4
COc1ccccc1N1CCN(CC(=O)NCc2ccc(Cl)cc2)CC1	2	0	-1	9	103	-7	/
CCNC(=O)[C@H]1[C@H](CO)[C@H]2Cn3c(ccc(-c4ccccc4F)c3=O)[C@H]2N1C	/	0	/	/	/	/	/
COc1ccc(OC)c(Nc2nc(-c3ccncc3)nc3ccccc23)c1	-14	0	-2	30	102	83*	-4
CNC[C@@H]1Oc2cc(C#Cc3ccccc3OC)ccc2S(=O)(=O)N([C@H](C)CO)C[C@H]1C	/	0	/	/	/	/	/
O=C(O)c1ccc(Cl)c(S(=O)(=O)N(Cc2ccccc2)c2ccccc2)c1	-2	0	6	9	97	63*	-13
C[C@H](CO)N1C[C@H](C)[C@H](CN(C)C(=O)CCC(F)(F)F)OCCCC[C@H](C)Oc2ccc(NC(=O)Nc3ccccc3)cc2C1=O	/	-1	/	/	/	/	/
C[C@H](CO)N1C[C@H](C)[C@H](CN(C)S(=O)(=O)c2ccccc2F)OCc2ccccc2-c2ccccc2C1=O	/	0	/	/	/	/	/
O=c1cc(CSc2nnnn2-c2ccccc2)nc2sccn12	-8	0	4	1	96	23	/
CCOc1ccc(CCNC(=O)CN2C(=O)CCSc3ccccc32)cc1OCC	-3	0	-1	5	97	96*	-4
CCCS(=O)(=O)NC(=O)C1(C)CCN(C(=O)COc2ccc(Cl)cc2Cl)C1 (stereo not given)	3	0	/	/	105	61*	-3
Cc1cccn2c(=O)c3cc(C(=O)NC4CCCC4)c(=N)n(CCc4ccccc4)c3nc12	4	0	-1	7	91	69*	-3
C[C@@H]1CN([C@@H](C)CO)C(=O)CCCn2cc(nn2)CO[C@@H]1CN(C)C(=O)Nc1ccnc(N2CCOCC2)c1	/	0	/	/	/	/	/
CN1CCN(c2ccc(Nc3ccnc4cc(Cl)ccc34)cc2)CC1	1	/	2	7	101	67*	-11
O=C(NCc1cccnc1)/C(=C\c1ccc(-c2ccc(Br)cc2)o1)S(=O)(=O)c1ccccc1	-14	0	7	37	101	83*	54
SMILES	MT1-MMP act inh	FGF22 binding	DAGLB inhibitor	VLA-4 inh	ABCB6 inh MLPCN	Granule exo inh	Granule exo CP1
O=C(NCCCN1CCCC1=O)C1CCN(S(=O)(=O)c2cc(C(F)(F)F)ccc2Cl)CC1	3	0	1	-26	87	90*	-11
COc1cc(C(C)=O)ccc1OCC(=O)NCC(c1ccc(F)cc1)N1CCOCC1 (stereo not given)	2	0	1	7	103	62*	-5
Oc1ccc(Cl)cc1/C=C/c1ccc2cccc(O)c2n1	-1	0	-4	/	101	78*	-9
Cc1nc([N+](=O)[O-])c(SCC(N)=O)n1Cc1ccccc1	0	0	-1	-9	96	0	/
COc1cc2c(cc1OC)C(CCc1ccccc1)=NCC2	-6	0	3	-2	102	63*	-12
CCNc1nc(-c2sc(NC(=O)C(C)(C)C)nc2C)c(-n2cc(-c3ccccc3)nn2)s1	-14	0	/	/	107	79*	58
C=CCN1C(=O)C(CC(=O)Nc2ccc(OCCC)cc2)N(CCCN2CCN(Cc3ccccc3)CC2)C1=S (stereo not given)	-6	0	-1	13	89	58*	21
CC(CC12CC3CC(CC(C3)C1)C2)NCc1ccccc1O (stereo not given)	0	0	-1	7	94	61*	-12
CN(c1ccccc1)S(=O)(=O)c1cccc(C(=O)NCCc2c[nH]c3ccccc23)c1	3	0	2	14	107	66*	86*
C[C@H](O)C#Cc1cnc2c(c1)C(=O)N([C@@H](C)CO)C[C@@H](C)[C@@H](CN(C)C(=O)Cc1ccncc1)O2	/	0	/	/	/	/	/
COc1cccc(CN(C)CC2CCCN(CCc3ccccc3C)C2)c1 (stereo not given)	5	/	1	15	105	57*	-10
Cc1noc(C)c1NC(=O)N(C)C[C@H]1Oc2ccc(NC(=O)Cc3ccccc3)cc2C(=O)N([C@@H](C)CO)C[C@@H]1C	/	0	/	/	/	/	/
COC(=O)[C@]1(Cc2ccccc2)N[C@H](CN(C)C(=O)Nc2ccc(F)cc2)[C@@H]2C(=O)N(C)C(=O)[C@@H]21	4	0	-4	-6	104	-2	/
C[C@H](CO)N1C[C@H](C)[C@@H](CN(C)CC2CCCCC2)OCCCC[C@H](C)Oc2ccc(NS(=O)(=O)c3ccc(F)cc3)cc2C1=O	/	0	/	/	/	/	/
